In ChEMBL document CHEMBL3102848, “Carbamazepine derivatives with P2X4 receptor-blocking activity” (Bioorg Med Chem, 2014):

Key:
Type in all cases: cell-based
[1] = biological target: T1, P2X purinoceptor 4 (Homo sapiens) (UniProt Q99571); assay: Antagonist activity at human P2X4 receptor expressed in human 1321N1 cells assessed as inhibition of ATP-induced cytosolic calcium influx at 100 uM preincubated for 30 mins followed by ATP addition by Fluo-4 AM dye-based fluorescence assay
T1 sequence (whole entry): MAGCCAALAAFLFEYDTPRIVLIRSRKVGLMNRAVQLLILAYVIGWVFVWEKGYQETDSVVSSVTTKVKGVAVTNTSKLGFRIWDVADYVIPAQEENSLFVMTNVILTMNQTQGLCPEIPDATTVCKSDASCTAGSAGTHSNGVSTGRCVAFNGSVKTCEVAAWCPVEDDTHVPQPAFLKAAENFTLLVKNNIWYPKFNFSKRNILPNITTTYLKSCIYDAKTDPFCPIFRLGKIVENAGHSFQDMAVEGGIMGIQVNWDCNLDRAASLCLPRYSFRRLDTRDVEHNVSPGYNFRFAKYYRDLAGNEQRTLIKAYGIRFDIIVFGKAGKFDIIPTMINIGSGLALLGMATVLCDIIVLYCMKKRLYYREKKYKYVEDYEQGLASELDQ
Procedure, shortened: (§1)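 Human P2X4 stably transfected into 1321N1 astrocytoma cells. Inhibition of ATP-induced calcium influx measured as in earlier work. Compounds were first screened at a single high concentration, chosen according to their solubility.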

[2] = biological target: T2, P2X purinoceptor 4 (Homo sapiens, UniProt Q99571); assay: Antagonist activity at human P2X4 receptor expressed in human 1321N1 cells assessed as inhibition of ATP-induced cytosolic calcium influx preincubated for 30 mins followed by ATP addition by Fluo-4 AM dye-based fluorescence assay; procedure, shortened: as §1
T2 sequence (Q99571 whole entry): T1 sequence (whole entry)

[3] = biological target: T1, P2X purinoceptor 4 (Homo sapiens); assay: Antagonist activity at human P2X4 receptor expressed in human 1321N1 cells assessed as inhibition of ATP-induced cytosolic calcium influx at 10 uM preincubated for 30 mins followed by ATP addition by Fluo-4 AM dye-based fluorescence assay; procedure, shortened: as §1
[4] = biological target: T1, P2X purinoceptor 4 (Homo sapiens); assay: Antagonist activity at human P2X4 receptor expressed in human 1321N1 cells assessed as inhibition of ATP-induced cytosolic calcium influx at 20 uM preincubated for 30 mins followed by ATP addition by Fluo-4 AM dye-based fluorescence assay; procedure, shortened: as §1
[5] = biological target: T1, P2X purinoceptor 4 (Homo sapiens); assay: Antagonist activity at human P2X4 receptor expressed in human 1321N1 cells assessed as inhibition of ATP-induced cytosolic calcium influx at 300 uM preincubated for 30 mins followed by ATP addition by Fluo-4 AM dye-based fluorescence assay; procedure, shortened: as §1

| Structure (SMILES) | inhibition [1] | IC50 [2] | inhibition [3] | inhibition [4] | inhibition [5] |
| --- | --- | --- | --- | --- | --- |
| CN(C)c1ccc2c(c1)N(C(N)=O)c1ccccc1C=C2 | 39% | 15.3 µM |  |  |  |
| NC1CCC(NC(=O)N2c3ccccc3C=Cc3ccccc32)CC1 (stereo not given) |  | > 10 µM | 11% |  |  |
| NC(=O)N1c2ccccc2C=Cc2ccc(C(F)(F)F)cc21 | 72% | 54.6 µM |  |  |  |
| O=C(Nc1ccncc1)N1c2ccccc2C=Cc2ccccc21 | 30% | > 100 µM |  |  |  |
| CC(C)N(C(=O)c1cccc2c1Nc1ccccc1C=C2)C(C)C | 74% | 30.6 µM |  |  |  |
| CCN(CC)C(=O)N1c2ccccc2C=Cc2ccncc21 | 52% | 100 µM |  |  |  |
| CNC1=Cc2ccccc2N(C(N)=O)c2ccccc21 | 80% | 36.9 µM |  |  |  |
| Cc1ccc2c(c1)N(C(N)=O)c1ccccc1C=C2 | 21% | > 100 µM |  |  |  |
| CC(=O)O[C@H]1Cc2ccccc2N(C(N)=O)c2ccccc21 [ESLICARBAZEPINE ACETATE] |  | > 20 µM |  | 25% |  |
| NC(=O)N1c2ccccc2C=Cc2ccc(F)cc21 | -2% | > 100 µM |  |  |  |
| NC(=O)N1c2ccccc2C2OC2c2ccccc21 (stereo not given) [CARBAMAZEPINE EPOXIDE] |  | > 10 µM | 1% |  |  |
| NC(=O)N1c2ccccc2C=Cc2ccccc21 [CARBAMAZEPINE] | 35% | > 100 µM |  |  |  |
| CN1CCC(NC(=O)N2c3ccccc3C=Cc3ccccc32)CC1 | 56% | ≥ 100 µM |  |  |  |
| CC(C)NC(=O)N1c2ccccc2C=Cc2ccccc21 | 47% | 19.2 µM |  |  |  |
| O=C(NCc1ccccc1)N1c2ccccc2C=Cc2ccccc21 | 75% | 78.9 µM |  |  |  |
| CCCCNC(=O)N1c2ccccc2C=Cc2ccccc21 | 49% | ≥ 100 µM |  |  |  |
| CNC(=O)N1c2ccccc2C=Cc2ccccc21 | 47% | ≥ 100 µM |  |  |  |
| O=C(Nc1ccccc1)N1c2ccccc2C=Cc2ccccc21 | 49% | 100 µM |  |  |  |
| O=C(NC1CCC(O)CC1)N1c2ccccc2C=Cc2ccccc21 (stereo not given) |  | > 20 µM |  | 0% |  |
| COc1ccc(CCNC(=O)N2c3ccccc3C=Cc3ccccc32)cc1 | 83% | 27.4 µM |  |  |  |
| CN(C)CCCNC(=O)N1c2ccccc2C=Cc2ccccc21 | 54% | 100 µM |  |  |  |
| NC(=O)N1c2ccccc2C=Cc2cc(O)ccc21 |  | 146 µM |  |  | 82% |
| NC(=O)N1c2ccccc2CC(=O)c2ccccc21 [OXCARBAZEPINE] |  | > 10 µM | 10% |  |  |

| Structure (SMILES) | inhibition [1] | IC50 [2] | inhibition [3] | inhibition [4] | inhibition [5] |
| --- | --- | --- | --- | --- | --- |
| NC(=O)N1c2ccccc2C=Cc2c1ccc1ccccc21 | 91% | 51.4 µM |  |  |  |
| O=C(c1ccccc1)N1c2ccccc2C=Cc2ccccc21 | 75% | 23.3 µM |  |  |  |
| NC(=O)N1c2ccccc2CCc2ccccc21 | 35% | > 100 µM |  |  |  |
| CCN(CC)C(=O)N1c2ccccc2C=Cc2cccc(C(=O)N(C(C)C)C(C)C)c21 |  | 52.5 µM |  |  |  |
| O=C(NCCc1ccccc1)N1c2ccccc2C=Cc2ccccc21 | 107% | 36.2 µM |  |  |  |
| C1=Cc2ccccc2N(Cc2ccccc2)c2ccccc21 | 34% | > 100 µM |  |  |  |
| CN(C)CCN(C)C(=O)N1c2ccccc2C=Cc2ccccc21 | 42% | ≥ 100 µM |  |  |  |
| CC(=O)N1c2ccccc2C=Cc2ccccc21 | 39% | > 100 µM |  |  |  |
| O=C(N1CCC(O)CC1)N1c2ccccc2C=Cc2ccccc21 |  | > 100 µM |  |  |  |
| NC(=O)N1c2ccccc2C=Cc2ccc(O)cc21 |  | 72.8 µM |  |  | 99% |
| O=C(N(CCO)CCO)N1c2ccccc2C=Cc2ccccc21 | 2% | > 100 µM |  |  |  |
| NC(=O)N1c2ccccc2CC(O)c2ccccc21 (racemic) [LICARBAZEPINE] | 28% | > 100 µM |  |  |  |
| NC(=O)N1c2ccccc2C=Cc2cc(F)ccc21 | 11% | > 100 µM |  |  |  |
| NC(=O)N1c2ccccc2C=C(N)c2ccccc21 |  | > 10 µM | 12% |  |  |
| O=C(OCc1ccccc1)N1c2ccccc2C=Cc2ccccc21 |  | 6.02 µM | 73% |  |  |
| CC(C)(C)NC(=O)N1c2ccccc2C=Cc2ccccc21 | 92% | 13.8 µM |  |  |  |
| COc1ccc2c(c1)N(C(N)=O)c1ccccc1C=C2 | 30% | > 100 µM |  |  |  |
| CN(C)C(=O)N1c2ccccc2C=Cc2ccccc21 | 49% | ≥ 100 µM |  |  |  |
| CCOC1Cc2ccccc2N(C(N)=O)c2ccccc21 (racemic) | 17% | > 100 µM |  |  |  |
| COC(=O)N1c2ccccc2C=Cc2ccccc21 | 51% | 100 µM |  |  |  |
| COC1=Cc2ccccc2N(C(N)=O)c2ccccc21 | 34% | > 100 µM |  |  |  |
| O=C(N1CCOCC1)N1c2ccccc2C=Cc2ccccc21 | 50% | ≥ 100 µM |  |  |  |
| CC(C)COC(=O)N1c2ccccc2C=Cc2ccccc21 | 58% | 100 µM |  |  |  |
